Assay results taken from ChEMBL document CHEMBL5724801, “EUbOPEN Chemogenomics Library - Multiplex” (2024).
Values joined by “and” are separate entries in the source; they are usually repeats but may differ in a detail not shown here. Equal values may be shown once.

Tested on: Fibroblast
Assay: Multiplex assay against human fibroblast
Type: toxicity, cell-based
Summary of the method: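 On a CQ1 microscope at 37°C and 5% CO2, live cells were imaged after compound addition. They had been stained at seeding with Hoechst33342, BioTracker Green Microtubule Cytoskeleton Dye, MitoTracker Red and Annexin V Alexa Fluor 680. CellPathfinder machine-learning gating assigned cells to Hoechst high-intensity objects or normal cells, normal cells to healthy, pyknosed or fragmented nuclei, and pyknosed cells to mitotic or apoptotic. Tubulin, mitochondrial-mass and membrane-permeability phenotypes are per cents of healthy-nucleus cells.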

[1] = 12 h, 1 µM, compound concentration 1 uM
[2] = 12 h, 10 µM, compound concentration 10 uM
[3] = 24 h, 1 µM, compound concentration 1 uM
[4] = 24 h, 10 µM, compound concentration 10 uM
[5] = 48 h, 1 µM, compound concentration 1 uM
[6] = 48 h, 10 µM, compound concentration 10 uM

Structure (SMILES): CCCCCCNC(=O)Nc1ccc(S(=O)(=O)Nc2ccc(CCNC[C@H](O)COc3ccc(O)cc3)cc2)cc1 [L-755507]
- Population Apoptotic (%) [1]: 40% and 46%
- Population Fragmented Nuclei (%) [1]: 27% and 21%
- Population Healthy Nuclei (%) [1]: 59%
- Population Hoechst High Intensity Objects (%) [1]: 1% and 3%
- Population Membrane Permeable-Phenotype (%) [1]: 3%
- Population Mitochondria Different-Phenotype (%) [1]: 6% and 3%
- Population Mitotic Cells (%) [1]: 60% and 53%
- Population Normal (%) [1]: 98% and 96%
- Population Pyknosed Nuclei (%) [1]: 12% and 19%
- Population Tubulin-Different-Phenotype (%) [1]: 34% and 36%
- Total Cell Count [1]: 198 and 160
- Population Apoptotic (%) [2]: 45% and 42%
- Population Fragmented Nuclei (%) [2]: 17% and 34%
- Population Healthy Nuclei (%) [2]: 72% and 48%
- Population Hoechst High Intensity Objects (%) [2]: 5%
- Population Membrane Permeable-Phenotype (%) [2]: 0% and 1%
- Population Mitochondria Different-Phenotype (%) [2]: 10% and 19%
- Population Mitotic Cells (%) [2]: 54% and 57%
- Population Normal (%) [2]: 94%
- Population Pyknosed Nuclei (%) [2]: 10% and 17%
- Population Tubulin-Different-Phenotype (%) [2]: 47% and 64%
- Total Cell Count [2]: 218 and 172
- Population Apoptotic (%) [3]: 31% and 39%
- Population Fragmented Nuclei (%) [3]: 26%
- Population Healthy Nuclei (%) [3]: 63% and 59%
- Population Hoechst High Intensity Objects (%) [3]: 1% and 2%
- Population Membrane Permeable-Phenotype (%) [3]: 0% and 3%
- Population Mitochondria Different-Phenotype (%) [3]: 3% and 12%
- Population Mitotic Cells (%) [3]: 68% and 60%
- Population Normal (%) [3]: 98% and 97%
- Population Pyknosed Nuclei (%) [3]: 9% and 13%
- Population Tubulin-Different-Phenotype (%) [3]: 27% and 44%
- Total Cell Count [3]: 196 and 176
- Population Apoptotic (%) [4]: 72% and 50%
- Population Fragmented Nuclei (%) [4]: 21% and 38%
- Population Healthy Nuclei (%) [4]: 70% and 51%
- Population Hoechst High Intensity Objects (%) [4]: 8% and 4%
- Population Membrane Permeable-Phenotype (%) [4]: 0% and 3%
- Population Mitochondria Different-Phenotype (%) [4]: 8% and 19%
- Population Mitotic Cells (%) [4]: 27% and 50%
- Population Normal (%) [4]: 91% and 95%
- Population Pyknosed Nuclei (%) [4]: 8% and 9%
- Population Tubulin-Different-Phenotype (%) [4]: 38% and 65%
- Total Cell Count [4]: 232 and 168
- Population Apoptotic (%) [5]: 62% and 53%
- Population Fragmented Nuclei (%) [5]: 28% and 33%
- Population Healthy Nuclei (%) [5]: 63% and 58%
- Population Hoechst High Intensity Objects (%) [5]: 3% and 4%
- Population Membrane Permeable-Phenotype (%) [5]: 0% and 1%
- Population Mitochondria Different-Phenotype (%) [5]: 4% and 6%
- Population Mitotic Cells (%) [5]: 37% and 46%
- Population Normal (%) [5]: 96% and 95%
- Population Pyknosed Nuclei (%) [5]: 8%
- Population Tubulin-Different-Phenotype (%) [5]: 31% and 33%
- Total Cell Count [5]: 201 and 170
- Population Apoptotic (%) [6]: 79% and 71%
- Population Fragmented Nuclei (%) [6]: 19% and 42%
- Population Healthy Nuclei (%) [6]: 69% and 53%
- Population Hoechst High Intensity Objects (%) [6]: 6% and 3%
- Population Membrane Permeable-Phenotype (%) [6]: 1% and 5%
- Population Mitochondria Different-Phenotype (%) [6]: 8% and 11%
- Population Mitotic Cells (%) [6]: 20% and 28%
- Population Normal (%) [6]: 93% and 96%
- Population Pyknosed Nuclei (%) [6]: 10% and 3%
- Population Tubulin-Different-Phenotype (%) [6]: 49% and 55%
- Total Cell Count [6]: 240 and 184

Structure (SMILES): O=C(O)c1cc2ccccc2c(Cc2c(O)c(C(=O)O)cc3ccccc23)c1O [PAMOIC ACID]
- Population Apoptotic (%) [1]: 54% and 32%
- Population Fragmented Nuclei (%) [1]: 10% and 23%
- Population Healthy Nuclei (%) [1]: 81% and 56%
- Population Hoechst High Intensity Objects (%) [1]: 2% and 6%
- Population Membrane Permeable-Phenotype (%) [1]: 0% and 6%
- Population Mitochondria Different-Phenotype (%) [1]: 2% and 8%
- Population Mitotic Cells (%) [1]: 45% and 67%
- Population Normal (%) [1]: 97% and 93%
- Population Pyknosed Nuclei (%) [1]: 7% and 19%
- Population Tubulin-Different-Phenotype (%) [1]: 20% and 34%
- Total Cell Count [1]: 147 and 154
- Population Apoptotic (%) [2]: 40% and 37%
- Population Healthy Nuclei (%) [2]: 80% and 51%
- Population Hoechst High Intensity Objects (%) [2]: 4%
- Population Membrane Permeable-Phenotype (%) [2]: 1% and 3%
- Population Mitochondria Different-Phenotype (%) [2]: 5% and 3%
- Population Mitotic Cells (%) [2]: 60% and 62%
- Population Normal (%) [2]: 95%
- Population Pyknosed Nuclei (%) [2]: 11% and 24%
- Population Tubulin-Different-Phenotype (%) [2]: 23% and 51%
- Total Cell Count [2]: 132 and 156
- Population Apoptotic (%) [3]: 33% and 32%
- Population Fragmented Nuclei (%) [3]: 10% and 23%
- Population Healthy Nuclei (%) [3]: 86% and 58%
- Population Hoechst High Intensity Objects (%) [3]: 3% and 6%
- Population Membrane Permeable-Phenotype (%) [3]: 0% and 9%
- Population Mitochondria Different-Phenotype (%) [3]: 2% and 11%
- Population Mitotic Cells (%) [3]: 66% and 68%
- Population Normal (%) [3]: 96% and 93%
- Population Tubulin-Different-Phenotype (%) [3]: 17% and 39%
- Total Cell Count [3]: 156 and 147
- Population Apoptotic (%) [4]: 50% and 40%
- Population Healthy Nuclei (%) [4]: 77% and 52%
- Population Hoechst High Intensity Objects (%) [4]: 2% and 5%
- Population Membrane Permeable-Phenotype (%) [4]: 1% and 3%
- Population Mitochondria Different-Phenotype (%) [4]: 1% and 5%
- Population Mitotic Cells (%) [4]: 50% and 59%
- Population Normal (%) [4]: 97% and 94%
- Population Pyknosed Nuclei (%) [4]: 13%
- Population Tubulin-Different-Phenotype (%) [4]: 20% and 39%
- Total Cell Count [4]: 138 and 170
- Population Apoptotic (%) [5]: 25% and 38%
- Population Fragmented Nuclei (%) [5]: 12% and 23%
- Population Healthy Nuclei (%) [5]: 79% and 58%
- Population Hoechst High Intensity Objects (%) [5]: 4% and 3%
- Population Membrane Permeable-Phenotype (%) [5]: 0% and 9%
- Population Mitochondria Different-Phenotype (%) [5]: 2% and 8%
- Population Mitotic Cells (%) [5]: 75% and 61%
- Population Normal (%) [5]: 95% and 96%
- Population Pyknosed Nuclei (%) [5]: 8% and 17%
- Population Tubulin-Different-Phenotype (%) [5]: 23% and 44%
- Total Cell Count [5]: 155 and 152
- Population Apoptotic (%) [6]: 50% and 60%
- Population Fragmented Nuclei (%) [6]: 19% and 32%
- Population Healthy Nuclei (%) [6]: 72% and 60%
- Population Hoechst High Intensity Objects (%) [6]: 5% and 3%
- Population Membrane Permeable-Phenotype (%) [6]: 2% and 3%
- Population Mitochondria Different-Phenotype (%) [6]: 5% and 1%
- Population Mitotic Cells (%) [6]: 50% and 40%
- Population Normal (%) [6]: 94% and 96%
- Population Pyknosed Nuclei (%) [6]: 7% and 6%
- Population Tubulin-Different-Phenotype (%) [6]: 29% and 28%
- Total Cell Count [6]: 136 and 156

Structure (SMILES): COc1cc2ncnc(Nc3ccc(Oc4ccccc4)cc3C)c2cc1OC.Cl
- Population Apoptotic (%) [1]: 11.11% and 23.33%
- Population Fragmented Nuclei (%) [1]: 12.3% and 7.85%
- Population Healthy Nuclei (%) [1]: 63.64% and 76.44%
- Population Hoechst High Intensity Objects (%) [1]: 0%
- Population Membrane Permeable-Phenotype (%) [1]: 5.04% and 3.42%
- Population Mitochondria Different-Phenotype (%) [1]: 8.4% and 12.33%
- Population Mitotic Cells (%) [1]: 88.89% and 76.67%
- Population Normal (%) [1]: 100%
- Population Pyknosed Nuclei (%) [1]: 24.06% and 15.71%
- Population Tubulin-Different-Phenotype (%) [1]: 15.13% and 13.7%
- Total Cell Count [1]: 187 and 191
- Population Apoptotic (%) [2]: 10.77% and 17.02%
- Population Fragmented Nuclei (%) [2]: 14.61% and 11.16%
- Population Healthy Nuclei (%) [2]: 48.88% and 68.67%
- Population Hoechst High Intensity Objects (%) [2]: 0%
- Population Membrane Permeable-Phenotype (%) [2]: 3.45% and 10.62%
- Population Mitochondria Different-Phenotype (%) [2]: 29.89% and 25%
- Population Mitotic Cells (%) [2]: 89.23% and 82.98%
- Population Normal (%) [2]: 100%
- Population Pyknosed Nuclei (%) [2]: 36.52% and 20.17%
- Population Tubulin-Different-Phenotype (%) [2]: 58.62% and 66.88%
- Total Cell Count [2]: 178 and 233
- Population Apoptotic (%) [3]: 0% and 16.67%
- Population Fragmented Nuclei (%) [3]: 10.95% and 4.57%
- Population Healthy Nuclei (%) [3]: 74.29% and 80.2%
- Population Hoechst High Intensity Objects (%) [3]: 0%
- Population Membrane Permeable-Phenotype (%) [3]: 5.77% and 1.9%
- Population Mitochondria Different-Phenotype (%) [3]: 7.05% and 6.33%
- Population Mitotic Cells (%) [3]: 100% and 83.33%
- Population Normal (%) [3]: 100%
- Population Pyknosed Nuclei (%) [3]: 14.76% and 15.23%
- Population Tubulin-Different-Phenotype (%) [3]: 15.38% and 12.66%
- Total Cell Count [3]: 210 and 197
- Population Fragmented Nuclei (%) [4]: 20.69% and 12.5%
- Population Healthy Nuclei (%) [4]: 59.48% and 79.49%
- Population Hoechst High Intensity Objects (%) [4]: 0%
- Population Membrane Permeable-Phenotype (%) [4]: 4.35% and 4.03%
- Population Mitochondria Different-Phenotype (%) [4]: 25.36% and 23.39%
- Population Mitotic Cells (%) [4]: 95.65% and 76%
- Population Normal (%) [4]: 100%
- Population Pyknosed Nuclei (%) [4]: 19.83% and 8.01%
- Population Tubulin-Different-Phenotype (%) [4]: 65.22% and 70.16%
- Total Cell Count [4]: 232 and 312
- Population Apoptotic (%) [5]: 14.29% and 18.75%
- Population Fragmented Nuclei (%) [5]: 14.46% and 12.14%
- Population Healthy Nuclei (%) [5]: 77.11% and 80.1%
- Population Hoechst High Intensity Objects (%) [5]: 0%
- Population Membrane Permeable-Phenotype (%) [5]: 1.04% and 1.21%
- Population Mitochondria Different-Phenotype (%) [5]: 11.98% and 4.85%
- Population Mitotic Cells (%) [5]: 85.71% and 81.25%
- Population Normal (%) [5]: 100%
- Population Pyknosed Nuclei (%) [5]: 8.43% and 7.77%
- Population Tubulin-Different-Phenotype (%) [5]: 8.33% and 15.76%
- Total Cell Count [5]: 249 and 206
- Population Apoptotic (%) [6]: 14.29% and 28.57%
- Population Fragmented Nuclei (%) [6]: 17.05% and 16.67%
- Population Healthy Nuclei (%) [6]: 78.98% and 81.45%
- Population Hoechst High Intensity Objects (%) [6]: 0%
- Population Membrane Permeable-Phenotype (%) [6]: 4.68% and 4.95%
- Population Mitochondria Different-Phenotype (%) [6]: 11.15% and 6.93%
- Population Mitotic Cells (%) [6]: 85.71% and 71.43%
- Population Normal (%) [6]: 100%
- Population Pyknosed Nuclei (%) [6]: 3.98% and 1.88%
- Population Tubulin-Different-Phenotype (%) [6]: 51.8% and 63.04%
- Total Cell Count [6]: 352 and 372
